Assay [1] concerns the target Voltage-gated L-type calcium channel (Cavia porcellus). Put plainly: Inhibition of [3H]nitrendipine binding to guinea pig ileal longitudinal smooth muscle.
The next assay is filed under the species Cavia porcellus. As to the kind of experiment: Inhibition of tonic (slow) component of K+ depolarization response in guinea pig ileal longitudinal smooth muscle. The class given is functional. As to conditions: Muscle tissue. A digest of the protocol: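 Longitudinal strips of terminal ileum from male guinea pigs (300-500 g) held in aerated physiologic saline under 500 mg resting tension, with isotonic recording. A control maximal response to 80 mM KCl depolarizing saline was taken, followed by washout and 30-min re-equilibration. Antagonist was then equilibrated for 30 min and the K+ response measured again. One concentration per tissue; contraction read in mm from baseline.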

Consider nine compounds from ChEMBL document CHEMBL1124024, “Crystal structures and pharmacologic activities of 1,4-dihydropyridine calcium channel antagonists of the isobutyl methyl 2,6-dimethyl-4-(substituted phenyl)-1,4-dihydropyridine-3,5-dicarboxylate (nisoldipine) series” (J Med Chem, 1988).

Regarding `CO/C(O)=C1\C(C)=NC(C)=C(C(=O)OCC(C)C)C1c1cccc(OC)c1` (configuration not stated), the values for the IC50 (in assay [1]; in the assay listed under Cavia porcellus) were 2.3 nM and 7.1 nM, respectively. The matching figures for `CO/C(O)=C1\C(C)=NC(C)=C(C(=O)OCC(C)C)C1c1cccc([N+](=O)[O-])c1` (configuration not stated): 0.0081 nM and 0.59 nM. Turning to `CO/C(O)=C1\C(C)=NC(C)=C(C(=O)OCC(C)C)C1c1ccccc1C(F)(F)F` (configuration not stated), the results for the IC50 (in assay [1]; in the assay listed under Cavia porcellus) were 0.027 nM and 2.1 nM, respectively.

As to `CO/C(O)=C1\C(C)=NC(C)=C(C(=O)OCC(C)C)C1c1ccccc1` (configuration not stated), the IC50 – broadly, the concentration that gives 50% inhibition – was 0.25 nM in assay [1] and 3.3 nM in the assay filed under Cavia porcellus.

Take `CO/C(O)=C1\C(C)=NC(C)=C(C(=O)OCC(C)C)C1c1cccc(C#N)c1` (configuration not stated): the IC50 in assay [1] was 0.013 nM; in the assay listed under Cavia porcellus it was 0.27 nM. Take `CO/C(O)=C1\C(C)=NC(C)=C(C(=O)OCC(C)C)C1c1ccc(Cl)cc1` (configuration not stated): the IC50 in assay [1] was 2.8 nM; in the assay filed under Cavia porcellus, 27 nM. For `CO/C(O)=C1\C(C)=NC(C)=C(C(=O)OCC(C)C)C1c1ccc(F)cc1` (configuration not stated) the same measures were 1.5 nM and 6.8 nM. For `CO/C(O)=C1\C(C)=NC(C)=C(C(=O)OCC(C)C)C1c1cccc(C(F)(F)F)c1` (configuration not stated), the IC50 came out at 0.14 nM in assay [1] and 15 nM in the assay listed under Cavia porcellus.

In turn, `CO/C(O)=C1\C(C)=NC(C)=C(C(=O)OCC(C)C)C1c1ccccc1[N+](=O)[O-]` (configuration not stated) yielded an IC50 in the assay filed under Cavia porcellus of 0.22 nM.
